Source: PubChem (Broad Institute)
PAX8 inh HTS: PAX8 transcriptional activity inhibition | RMG-I TPO-luciferase reporter, SteadyGlo, 24 h | inhibition, % at 12.6 µM | actives 1.2% (n = 360,000) | AID 652154;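 active means mean replicate inhibition at least 60% with every replicate also reaching 60%; inconclusive means only one of the two criteria is met; inactive means mean below 60% and not all replicates reaching 60%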;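 further: luciferase light reporting Pax8 driven TPO promoter activity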
MLL AF4-AF9 inh: inhibitors of human MLL-AF4/AF9 interaction. P42568. AlphaScreen, biotin-AF4 peptide binding to FLAG-AF9. inhibition, % at 10 µM. actives 0.47% (n = 350,000);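 active means every replicate reaching a set inhibition limit, whatever the replicate mean, cut at about 25% in these data; inconclusive means mean inhibition reaches that limit but some replicates miss it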
Target sequence (P42568 whole entry, looked up): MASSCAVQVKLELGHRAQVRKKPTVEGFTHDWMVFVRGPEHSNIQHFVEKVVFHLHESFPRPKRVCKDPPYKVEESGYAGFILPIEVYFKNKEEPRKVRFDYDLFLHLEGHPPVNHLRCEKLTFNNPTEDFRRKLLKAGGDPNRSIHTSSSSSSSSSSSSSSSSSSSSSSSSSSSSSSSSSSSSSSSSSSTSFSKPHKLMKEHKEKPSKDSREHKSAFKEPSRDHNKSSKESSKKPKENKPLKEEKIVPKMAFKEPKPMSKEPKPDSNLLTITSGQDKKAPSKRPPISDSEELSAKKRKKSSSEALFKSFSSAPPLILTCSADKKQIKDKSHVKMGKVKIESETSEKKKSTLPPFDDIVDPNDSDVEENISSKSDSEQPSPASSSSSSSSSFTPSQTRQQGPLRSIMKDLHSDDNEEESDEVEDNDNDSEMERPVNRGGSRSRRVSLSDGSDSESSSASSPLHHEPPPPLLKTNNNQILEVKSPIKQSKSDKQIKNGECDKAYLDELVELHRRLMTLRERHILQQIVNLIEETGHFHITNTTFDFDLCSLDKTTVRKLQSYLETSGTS
EWS-Fli inh: EWS/Fli transcriptional activity inhibition; A673 NR0B1-luciferase reporter, viability-normalised; inhibition, % at 12.6 µM; actives 0.67% (n = 350,000); AID 651661;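 active means mean inhibition of at least 50% after viability correction, with every replicate also passing that limit; inconclusive means mean reaches 50% but only one of two replicates passes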;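 further: firefly luciferase signal divided by Alamar Blue viability fluorescence both relative to DMSO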
FN deposition inh: fibronectin deposition inhibition. actives 0.086% (n = 350,000). AID 743247. AH1F fibroblasts, Alexa488-fibronectin deposition fluorescence, overnight. inhibition, % at 12.6 µM;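 active means mean inhibition across replicates of 30% or more, regardless of how many single replicates reach that level; inconclusive means mean under 30% yet at least half of replicates reach 30%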
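Test system: AH1F fibroblast monolayer depositing Alexa488-labelled fibronectin into matrix. Input: 10000 cells per well. Technique: fluorescence, ex 485 nm, em 525 nm. Buffer or medium: DMEM plus 2% serum, read in PBS. Timing: 1 h cell adhesion before compound, then overnight fibronectin incubation. Compound: single dose, pinned. Read-out basis: inhibition from reduced deposited-fibronectin fluorescence.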
Env fusion inh: HIV envelope-mediated fusion inhibition | inhibition, % at 12.3 µM | actives 1.1% (n = 360,000) | HeLa-JRFL Env/CEM21 cell fusion, luciferase;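 active means mean replicate inhibition score of at least 50 and every replicate individually at or above 50; inconclusive means only one of the two criteria met; inactive means mean below 50 and not all replicates reaching 50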
Glyco luc inh: N-linked glycosylation inhibition; D54 ERlucT glycosylation luciferase reporter, 24 h; percent of 100 nM tunicamycin response; reporter increase, % at 12.5 µM; actives 0.23% (n = 360,000); AID 588692;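 active means mean luciferase reporter signal, scaled so untreated is 0 and the glycosylation-blocking control 100, at or above a set limit in every replicate; inconclusive means mean reaches the limit but not every replicate does; inactive means mean below the limit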;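 further: luciferase carries N-glycosylation sites so blocking glycosylation raises the light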
DNA binder FP: small molecule DNA binding by fluorescence polarization; shares compounds with EWS-Fli inh; salmon sperm DNA acridine orange fluorescence polarization; AC35, µM (highest dose often 68 µM); actives 2% (n = 640); AID 720586;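 active means fitted curve reaches a 35% signal fall AC35 below twice the sample's top valid tested dose, actives reach about 48 µM in these data; inactive means the rest, including activity in the rising direction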;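 further: lower polarization ratio signals compound binding to DNA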
Alpha interfer: counter-screen: AlphaScreen signal interference | shares compounds with MLL AF4-AF9 inh | signal luminescence | AC50, µM (highest dose often 12 µM) | actives 45% (n = 530); cut-off not given, nearly all actives have AC50 up to about 14 µM
Hits are given with their value; . = inactive; ? = inconclusive; / = no result shown; ! = not confirmed by another sample. Hits are enriched below; roughly 2.5% of the tested compounds scored in any of these assays.

SMILES | PAX8 inh HTS | MLL AF4-AF9 inh | EWS-Fli inh | FN deposition inh | Env fusion inh | Glyco luc inh | others
CSCCC(c1nnnn1C1CCCCC1)N1CCC(n2c(=O)[nH]c3ccccc32)CC1 (stereo unspecified) | . | 34 | . | . | . | . | Alpha interfer=.
O=C(O)[C@H]1[C@H](CO)[C@H]2Cn3c(ccc(-c4ccccc4)c3=O)[C@@H]1N2CC1CCCCC1 | . | . | . | / | / | /
CC1=C2C[C@H]3[C@@H](CC=C4C[C@@H](O)CC[C@@]43C)[C@@H]2CC[C@]12O[C@@H]1C[C@H](C)CN[C@@H]1C2C (stereo partly specified) | . | . | . | / | . | /
Cn1cccc1/C=C1\C(=O)NC(=O)N(Cc2ccco2)C1=O | . | / | / | . | . | .
O=c1[nH]c2ccccc2n1C1CCN(C(c2nnnn2C2CCCCC2)C2CC2)CC1 (stereo unspecified) | . | 36 | . | . | / | . | Alpha interfer=.
O=C(Cc1ccccc1)N1CCCCN2[C@H](CO)[C@@H](c3ccc(C#Cc4ccccc4)cc3)[C@H]2C1 | . | . | / | / | / | /
CCN(CCCl)c1cc(CN(C)C)cc(NC(=O)c2ccc(C(=O)Nc3cc(CN(C)C)cc(N(CC)CCCl)c3)cc2)c1 | 108 | 70 | 60 | . | 89 | . | Alpha interfer=2.5µM
O=C1NC(=O)N(Cc2ccco2)C(=O)/C1=C/C=C/c1ccco1 | . | . | 61 | . | . | 36 | DNA binder FP=.
CN(C)c1ccc(/C=C/[N+](=O)[O-])cc1 | . | . | . | . | . | .
C[C@]12CC[C@H](O)C[C@H]1CC[C@@H]1[C@@H]2C[C@@H](O)[C@]2(C)[C@@H](C3=CC(=O)OC3)CC[C@]12O | 104 | . | 81 | . | . | . | DNA binder FP=.
C[C@]12CC[C@H](O)C[C@H]1CC[C@@H]1[C@@H]2CC[C@]2(C)[C@@H](C3=CC(=O)OC3)CC[C@]12O | 113 | . | 67 | . | ? | . | DNA binder FP=.
C[N+]1=C(/C=C/Nc2ccccc2)C(C)(C)c2ccccc21 | . | / | / | . | . | .
OCCNCCc1c[nH]c2ccc(OCc3ccccc3)cc12 | . | . | . | . | . | .
CC(=O)OC(C)(C)/C=C/C(=O)[C@](C)(O)C1[C@H](O)C[C@@]2(C)C3CC=C4C(C[C@H](O)C(=O)C4(C)C)[C@]3(C)C(=O)C[C@]12C (stereo partly specified) | / | / | / | / | / | .
COc1cccc(-c2ccc([C@H]3[C@@H](CO)N4CCCCN(C(=O)Cc5ccncc5)C[C@H]34)cc2)c1 | . | . | / | . | / | /
O=C1NC(=O)N(Cc2ccccc2)C(=O)/C1=C\C=C\c1ccco1 | . | . | 65 | . | . | ? | DNA binder FP=.
Cc1[nH]c2ccc(OCc3ccccc3)cc2c1CCN | . | 41 | . | . | . | . | Alpha interfer=.
COc1ccc(C#Cc2ccc([C@H]3[C@H](CO)N4CCCCN(C(=O)Cc5ccncc5)C[C@@H]34)cc2)cc1 | . | . | / | / | / | /
CCC1CN2CCc3cc(OC)c(OC)cc3C2CC1CC1NCCc2c1[nH]c1ccc(O)cc21 (stereo unspecified) | 101 | ? | . | . | 73 | . | Alpha interfer=.
CC(=O)N1C2CN(C)CC1C2c1ccc(Br)cc1 (stereo unspecified) | / | / | / | . | / | /
O=C(Cc1ccccn1)N1CCCCN2[C@H](CO)[C@H](c3ccc(-c4ccccc4)cc3)[C@@H]2C1 | . | . | . | / | / | /
COc1ccc(-c2ccc([C@@H]3[C@@H](CO)N4CCCCN(C(=O)Cc5ccncc5)C[C@H]34)cc2)cc1 | . | . | . | / | / | /
CNC(=O)Nc1ccc(C(=O)N/N=C\C23CC[C@@H](O)CC2(O)CC[C@@H]2[C@@H]3CCC3(C)C(C4=CC(=O)OC4)CCC23O)cc1 (stereo partly specified) | . | . | . | . | . | .
CCOC(=O)[C@]12Cc3ccccc3[C@H]1N(C(C)C)C(=O)c1ccccc12 | . | . | . | . | . | /
Cc1c(P(=S)(c2ccccc2)c2ccccc2)[n+]2ccccc2n1C | . | 66! | . | . | . | . | Alpha interfer=.
SMILES | PAX8 inh HTS | MLL AF4-AF9 inh | EWS-Fli inh | FN deposition inh | Env fusion inh | Glyco luc inh | others
CN1CCN(c2ccc(N)cc2Cl)CC1 | . | 88 | . | . | . | . | Alpha interfer=5.4µM
CN1/C(=C\C=C2C(=O)NC(=O)NC2=O)C(C)(C)c2ccccc21 | . | . | . | . | . | .
C=C1C(=O)OC2C1CCC(C)C1(O)C=CC(=O)C21C (stereo unspecified) | / | . | 62 | / | / | . | DNA binder FP=.
COC1C(O)C(C)OC(OC2CCC3(C)C(CCC4C3C(O)CC3(C)C(C5=CC(=O)OC5)CCC43O)C2)C1O (stereo unspecified) | 108 | . | 51 | . | 86 | . | DNA binder FP=.
O=C(Cc1ccccn1)N1CCCCN2[C@H](CO)[C@@H](c3ccc(C#Cc4ccccc4)cc3)[C@H]2C1 | . | . | . | / | / | /
CCOC(=O)[C@]12Cc3ccc(C)cc3[C@H]1N(C1CCCCC1)C(=O)c1ccccc12 | 82 | . | 59 | . | . | / | DNA binder FP=.
COC1C(O)C(C)OC(OC2C(Oc3cccc4c(O)c5c(=O)oc6ccc(C)c7c(=O)oc(c34)c5c67)OC(C)C(O)C2O)C1O (stereo unspecified) | / | . | 69 | . | . | 43 | DNA binder FP=.
COc1ccc2c(c1OC)CN1CCc3cc4c(cc3C1C2)OCO4 (stereo unspecified) | . | . | . | . | . | .
